Changes are numbered by the printed parent chain.
Test system: T1, OR1N2
T1 sequence (whole entry): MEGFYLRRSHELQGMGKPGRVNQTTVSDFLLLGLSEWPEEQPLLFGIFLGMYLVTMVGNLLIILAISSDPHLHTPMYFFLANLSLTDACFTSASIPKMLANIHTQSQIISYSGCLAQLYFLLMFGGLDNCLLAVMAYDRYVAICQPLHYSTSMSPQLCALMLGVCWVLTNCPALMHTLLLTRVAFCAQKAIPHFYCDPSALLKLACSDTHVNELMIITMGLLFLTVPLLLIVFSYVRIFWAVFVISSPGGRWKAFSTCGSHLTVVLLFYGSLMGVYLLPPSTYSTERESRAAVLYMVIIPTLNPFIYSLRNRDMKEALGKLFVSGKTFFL
Details: stereoisomer not certain
Method in brief: (§1)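 Transient luciferase assays in mammalian cell lines were common, though methods varied by source. The values come from published papers and their supplementary material, with extra details from the original authors when needed. Responsive refers to a measured signal the original authors judged statistically different from baseline, and non-responsive (inactive) to the remainder.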
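Also: active if original authors judged signal statistically different from baseline.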

Odorant receptor agonist call, inactive:
CCCCCC(=O)C(C)C(C)=O (stereo unspecified)
CCCC(S)CCOC(C)=O (stereo unspecified)
CCCCCC(S)C(C)CO (stereo unspecified)
CCCCC(S)C(C)CO (stereo unspecified)
CC1=C(O)C(=O)C(C)O1 (stereo unspecified)
CC(=O)c1c(C)c([N+](=O)[O-])c(C(C)(C)C)c([N+](=O)[O-])c1C
CC1CCCCCCCCCCCCC(=O)C1 (stereo unspecified)
CC1=NC(C)C(C)S1 (stereo unspecified)
CC1=C(O)C(=O)OC1C (stereo unspecified)
CCCCCCC=CCCC=O
CCC1OC(C)=C(O)C1=O (stereo unspecified)
Cc1cnc(C)c(C)n1
CCC1OC(=O)C(O)=C1C (stereo unspecified)
CCC(S)C(C)CO (stereo unspecified)
CC(CO)CS (stereo unspecified)

Target: T2, OR1Q1 (Homo sapiens) (UniProt Q15612)
T2 sequence (whole entry): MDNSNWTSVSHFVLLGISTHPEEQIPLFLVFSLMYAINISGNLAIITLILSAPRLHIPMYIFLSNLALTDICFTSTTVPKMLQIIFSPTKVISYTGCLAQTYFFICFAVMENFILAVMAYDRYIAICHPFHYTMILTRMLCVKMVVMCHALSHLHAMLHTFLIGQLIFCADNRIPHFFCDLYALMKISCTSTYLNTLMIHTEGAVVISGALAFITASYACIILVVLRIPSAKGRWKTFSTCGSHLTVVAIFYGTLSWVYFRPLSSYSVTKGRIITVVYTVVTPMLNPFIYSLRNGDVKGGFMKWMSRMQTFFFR
Details: stereoisomer not certain
Method in brief: as §1

Odorant receptor agonist call, inactive:
CCCCCC(=O)C(C)C(C)=O (stereo unspecified)
CCCC(S)CCOC(C)=O (stereo unspecified)
CCCCCC(S)C(C)CO (stereo unspecified)
CCCCC(S)C(C)CO (stereo unspecified)
CC1=C(O)C(=O)C(C)O1 (stereo unspecified)
CC(=O)c1c(C)c([N+](=O)[O-])c(C(C)(C)C)c([N+](=O)[O-])c1C
CC1CCCCCCCCCCCCC(=O)C1 (stereo unspecified)
CC1=NC(C)C(C)S1 (stereo unspecified)
CC1=C(O)C(=O)OC1C (stereo unspecified)
CCCCCCC=CCCC=O
CCC1OC(C)=C(O)C1=O (stereo unspecified)
Cc1cnc(C)c(C)n1
CCC1OC(=O)C(O)=C1C (stereo unspecified)
CCC(S)C(C)CO (stereo unspecified)
CC(CO)CS (stereo unspecified)

Test system: T3, OR1Q1
T3 sequence (whole entry): T2 sequence (whole entry) with Q24R, I163M
Details: stereoisomer not certain
Method in brief: as §1

Odorant receptor agonist call, inactive:
CCCC(S)CCOC(C)=O (stereo unspecified)
CC1=C(O)C(=O)C(C)O1 (stereo unspecified)
CC1=NC(C)C(C)S1 (stereo unspecified)
CC1=C(O)C(=O)OC1C (stereo unspecified)
CCCCCCC=CCCC=O
CCC1OC(C)=C(O)C1=O (stereo unspecified)
Cc1cnc(C)c(C)n1
CCC1OC(=O)C(O)=C1C (stereo unspecified)

Target: T4, OR1S1 (Homo sapiens) (UniProt Q8NH92)
T4 sequence (whole entry): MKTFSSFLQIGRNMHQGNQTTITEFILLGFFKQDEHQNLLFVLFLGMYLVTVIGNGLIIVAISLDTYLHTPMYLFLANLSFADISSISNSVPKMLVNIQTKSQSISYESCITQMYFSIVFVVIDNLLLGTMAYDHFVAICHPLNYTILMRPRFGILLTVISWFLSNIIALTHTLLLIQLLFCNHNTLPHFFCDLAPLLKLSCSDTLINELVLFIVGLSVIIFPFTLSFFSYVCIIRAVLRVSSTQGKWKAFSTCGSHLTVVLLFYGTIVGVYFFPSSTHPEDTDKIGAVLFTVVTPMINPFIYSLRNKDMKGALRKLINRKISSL
Details: stereoisomer not certain
Method in brief: as §1

Odorant receptor agonist call, inactive:
CCCCCC(=O)C(C)C(C)=O (stereo unspecified)
CCCC(S)CCOC(C)=O (stereo unspecified)
CCCCCC(S)C(C)CO (stereo unspecified)
CCCCC(S)C(C)CO (stereo unspecified)
CC1=C(O)C(=O)C(C)O1 (stereo unspecified)
CC(=O)c1c(C)c([N+](=O)[O-])c(C(C)(C)C)c([N+](=O)[O-])c1C
CC1CCCCCCCCCCCCC(=O)C1 (stereo unspecified)
CC1=NC(C)C(C)S1 (stereo unspecified)
CC1=C(O)C(=O)OC1C (stereo unspecified)
CCCCCCC=CCCC=O
CCC1OC(C)=C(O)C1=O (stereo unspecified)
Cc1cnc(C)c(C)n1
CCC1OC(=O)C(O)=C1C (stereo unspecified)
CCC(S)C(C)CO (stereo unspecified)
CC(CO)CS (stereo unspecified)

Target: T5, OR1S2 (Homo sapiens) (UniProt Q8NGQ3)
T5 sequence (whole entry): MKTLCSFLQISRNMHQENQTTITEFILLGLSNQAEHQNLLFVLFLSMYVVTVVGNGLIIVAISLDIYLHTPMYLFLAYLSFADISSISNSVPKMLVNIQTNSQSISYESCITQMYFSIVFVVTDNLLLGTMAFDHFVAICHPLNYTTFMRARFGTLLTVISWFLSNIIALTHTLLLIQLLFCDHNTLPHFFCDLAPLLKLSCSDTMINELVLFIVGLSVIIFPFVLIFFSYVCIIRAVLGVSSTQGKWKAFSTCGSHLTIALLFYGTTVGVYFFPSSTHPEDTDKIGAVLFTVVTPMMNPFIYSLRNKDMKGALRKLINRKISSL
Details: stereoisomer not certain
Method in brief: as §1

Odorant receptor agonist call, inactive:
CCCCCC(=O)C(C)C(C)=O (stereo unspecified)
CCCC(S)CCOC(C)=O (stereo unspecified)
CCCCCC(S)C(C)CO (stereo unspecified)
CCCCC(S)C(C)CO (stereo unspecified)
CC1=C(O)C(=O)C(C)O1 (stereo unspecified)
CC(=O)c1c(C)c([N+](=O)[O-])c(C(C)(C)C)c([N+](=O)[O-])c1C
CC1CCCCCCCCCCCCC(=O)C1 (stereo unspecified)
CC1=NC(C)C(C)S1 (stereo unspecified)
CC1=C(O)C(=O)OC1C (stereo unspecified)
CCCCCCC=CCCC=O
CCC1OC(C)=C(O)C1=O (stereo unspecified)
Cc1cnc(C)c(C)n1
CCC1OC(=O)C(O)=C1C (stereo unspecified)
CCC(S)C(C)CO (stereo unspecified)
CC(CO)CS (stereo unspecified)

Test system: T6, OR1S2 E17G
T6 sequence (whole entry): T5 sequence (whole entry) with E17G
Details: stereoisomer not certain
Method in brief: as §1

Odorant receptor agonist call, inactive:
CCCC(S)CCOC(C)=O (stereo unspecified)
CC1=C(O)C(=O)C(C)O1 (stereo unspecified)
CC1=NC(C)C(C)S1 (stereo unspecified)
CC1=C(O)C(=O)OC1C (stereo unspecified)
CCCCCCC=CCCC=O
CCC1OC(C)=C(O)C1=O (stereo unspecified)
Cc1cnc(C)c(C)n1
CCC1OC(=O)C(O)=C1C (stereo unspecified)

Test system: T7, OR1S2 V225T G240R
T7 sequence (whole entry): T5 sequence (whole entry) with V225T, G240R
Details: stereoisomer not certain
Method in brief: as §1

Odorant receptor agonist call, inactive:
CCCC(S)CCOC(C)=O (stereo unspecified)
CC1=C(O)C(=O)C(C)O1 (stereo unspecified)
CC1=NC(C)C(C)S1 (stereo unspecified)
CC1=C(O)C(=O)OC1C (stereo unspecified)
CCCCCCC=CCCC=O
CCC1OC(C)=C(O)C1=O (stereo unspecified)
Cc1cnc(C)c(C)n1
CCC1OC(=O)C(O)=C1C (stereo unspecified)

Target: T8, OR2A1 (Homo sapiens) (UniProt Q8NGT9)
T8 sequence (whole entry): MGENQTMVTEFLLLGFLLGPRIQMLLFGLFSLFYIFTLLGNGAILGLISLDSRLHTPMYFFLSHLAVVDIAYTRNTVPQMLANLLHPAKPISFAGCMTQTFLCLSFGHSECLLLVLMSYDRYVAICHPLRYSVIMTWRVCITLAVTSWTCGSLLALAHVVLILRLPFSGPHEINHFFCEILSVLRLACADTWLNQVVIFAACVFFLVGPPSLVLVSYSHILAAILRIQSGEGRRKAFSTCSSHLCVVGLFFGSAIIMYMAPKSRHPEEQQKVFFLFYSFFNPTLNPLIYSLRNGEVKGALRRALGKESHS
Details: stereoisomer not certain
Method in brief: as §1

Odorant receptor agonist call, inactive:
C=C(C)C1CC=C(C)CC1 (stereo unspecified)
CCCCCCCCCCCCCCCCCC(=O)OCC
CCCCCC(=O)C(C)C(C)=O (stereo unspecified)
CCCCCCC(=O)[O-].[H+]
CCC(O)CC
COc1ccc2[nH]cc(CCNC(C)=O)c2c1
CCCC(S)CCOC(C)=O (stereo unspecified)
CCCCCC(S)C(C)CO (stereo unspecified)
CCCCCCCCCCCCCCCC(=O)OC
CCCCCCCC(=O)[O-].[H+]
Cc1cccc(C)c1C
CCCCC(S)C(C)CO (stereo unspecified)
CC1=C(O)C(=O)C(C)O1 (stereo unspecified)
CC(=O)c1c(C)c([N+](=O)[O-])c(C(C)(C)C)c([N+](=O)[O-])c1C
CCCCCCCC(=O)OC
CC1CCCCCCCCCCCCC(=O)C1 (stereo unspecified)
CCC(=O)O
CC1=NC(C)C(C)S1 (stereo unspecified)
CC1=C(O)C(=O)OC1C (stereo unspecified)
CCCCCCC=CCCC=O
CCC1OC(C)=C(O)C1=O (stereo unspecified)
Cc1cnc(C)c(C)n1
Cc1ccc(C(C)C)cc1
CCC1OC(=O)C(O)=C1C (stereo unspecified)
CCC(S)C(C)CO (stereo unspecified)
CC(CO)CS (stereo unspecified)
CCCCCCCCCCCCCCCC(=O)[O-].[H+]
